Test results published in ChEMBL document CHEMBL1136633, “Synthesis and thrombolytic activity of fibrinogen fragment related cyclopeptides” (Bioorg Med Chem Lett, 2003).
Where a SMILES comes first, the peptide text is derived from it.

Assays:
[1] = In vitro stability to pepsin promoting hydrolysis after 84 hr incubation time; type: ADME; conditions: read-out: Degradation
How it was run: (§1)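 Test compound (10 mg) dissolved in 1 mL phosphate buffer pH 8, then 0.5 mg pepsin or trypsin added. Mixture held at 37 °C. Remaining compound was measured hourly by HPLC using 25% CH₃OH in water with 0.1% CF₃COOH, and percent degradation was derived.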

[2] = In vitro stability to trypsin promoting hydrolysis after 64h incubation time; type: ADME; conditions: read-out: Degradation; how it was run: as §1
[3] = In vitro stability to trypsin promoting hydrolysis after 84 hr incubation time; type: ADME; conditions: read-out: Degradation; how it was run: as §1
[4] = In vitro stability to pepsin promoting hydrolysis after 64h incubation time; type: ADME; conditions: read-out: Degradation; how it was run: as §1
[5] = In vitro stability to trypsin promoting hydrolysis after 8 hr incubation time; type: ADME; conditions: read-out: Degradation; how it was run: as §1
Rattus norvegicus [6] = test: In vivo thrombolytic activity at a dose of 5.0 mg in male rat; type: functional
How it was run: (§2)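 Rat arterial-venous shunt. Arterial blood (1.0 mL) from the right carotid was collected onto a stainless steel helix for 15 min to form a thrombus, which was weighed. The helix was placed in a heparin-filled (50 IU/mL in NS) polyethylene shunt to the left jugular vein. Heparin was injected, then compound. Blood circulated 90 min and the helix was reweighed. Readout was thrombus mass reduction; N=8, NS vehicle, ANOVA.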

[7] = In vitro stability to trypsin promoting hydrolysis after 2 hr incubation time; type: ADME; conditions: read-out: Degradation; how it was run: as §1
[8] = In vitro stability to pepsin promoting hydrolysis after 8 hr incubation time; type: ADME; conditions: read-out: Degradation; how it was run: as §1
[9] = In vitro stability to pepsin promoting hydrolysis after 2 hr incubation time; type: ADME; conditions: read-out: Degradation; how it was run: as §1
[10] = In vitro stability to trypsin promoting hydrolysis after 1 hr incubation time; type: ADME; conditions: read-out: Degradation; how it was run: as §1
[11] = In vitro stability to pepsin promoting hydrolysis after 1 hr incubation time; type: ADME; conditions: read-out: Degradation; how it was run: as §1
Rattus norvegicus [12] = test: In vivo thrombolytic activity at a dose of 20.0 mg in male rat; type: functional; how it was run: as §2
Rattus norvegicus [13] = test: In vivo thrombolytic activity at a dose of 10.0 mg in male rat; type: functional; how it was run: as §2

| Structure (SMILES) | metabolised at 84 h [1] | metabolised at 64 h [2] | metabolised at 84 h [3] | metabolised at 64 h [4] | metabolised at 8 h [5] | metabolised at 2 h [7] | metabolised at 8 h [8] | metabolised at 2 h [9] | metabolised at 1 h [10] | metabolised at 1 h [11] | Activity (Rattus norvegicus [6]) | also measured |
| --- | --- | --- | --- | --- | --- | --- | --- | --- | --- | --- | --- | --- |
| C[C@@H]1NC(=O)[C@H](CCCCN)NC(=O)[C@H](CCCCN)NC(=O)[C@H](CCCN=C(N)N)NC(=O)[C@@H]2CCCN2C1=O | 30% | 0% | 35% | 0% | – | – | – | – | – | – | – | – |
| C[C@@H]1NC(=O)[C@H](CCCN=C(N)N)NC(=O)[C@@H]2CCCN2C(=O)[C@H](C)NC(=O)[C@H](CCCCN)NC1=O | 40% | 0% | 38% | 0% | – | – | – | – | – | – | – | – |
| C[C@@H]1NC(=O)[C@@H](CCCCN)NC(=O)CNC(=O)[C@@H](CCCN=C(N)N)NC(=O)[C@@H]2CCCN2C1=O | – | – | – | – | – | – | – | – | – | – | 11.86 mg | Activity (Rattus norvegicus [12]): 18.88 mg; Activity (Rattus norvegicus [13]): 17.31 mg |
| C[C@@H]1NC(=O)[C@@H](CCCCN)NC(=O)[C@H](CCCCN)NC(=O)[C@@H](CCCN=C(N)N)NC(=O)[C@@H]2CCCN2C1=O | – | – | – | – | – | – | – | – | – | – | 6.13 mg | – |
| C[C@@H]1NC(=O)[C@H](CCCCN)NC(=O)CNC(=O)[C@H](CCCN=C(N)N)NC(=O)[C@@H]2CCCN2C1=O | 10% | 0% | 20% | 0% | – | – | – | – | – | – | – | – |
| C[C@@H]1NC(=O)[C@@H](CCCCN)NC(=O)[C@H](CCC(N)=O)NC(=O)[C@@H](CCCN=C(N)N)NC(=O)[C@@H]2CCCN2C1=O | – | – | – | – | – | – | – | – | – | – | 9.68 mg | – |
| C[C@@H]1NC(=O)[C@@H](CCCN=C(N)N)NC(=O)[C@@H]2CCCN2C(=O)[C@H](C)NC(=O)[C@@H](CCCCN)NC1=O | – | – | – | – | – | – | – | – | – | – | 10.62 mg | – |

Continued, in another order:

| metabolised at 84 h [1] | metabolised at 64 h [2] | metabolised at 84 h [3] | metabolised at 64 h [4] | metabolised at 8 h [5] | metabolised at 2 h [7] | metabolised at 8 h [8] | metabolised at 2 h [9] | metabolised at 1 h [10] | metabolised at 1 h [11] | Structure (SMILES) | Activity (Rattus norvegicus [6]) | also measured |
| --- | --- | --- | --- | --- | --- | --- | --- | --- | --- | --- | --- | --- |
| 25% | 0% | 20% | 0% | – | – | – | – | – | – | C[C@@H]1NC(=O)[C@H](CCCCN)NC(=O)[C@H](CCC(N)=O)NC(=O)[C@H](CCCN=C(N)N)NC(=O)[C@@H]2CCCN2C1=O | – | – |
| – | – | – | – | 96% | 70% | 95% | 80% | 30% | 50% | C[C@H](NC(=O)[C@@H]1CCCN1C(=O)[C@H](CCCN=C(N)N)NC(=O)[C@@H](N)CCCCN)C(=O)N[C@@H](CCCCN)C(=O)O (H-KRPAK-OH) | 0.28 mg | – |
| – | – | – | – | 98% | 77% | 93% | 75% | 25% | 56% | C[C@H](NC(=O)[C@@H]1CCCN1C(=O)[C@H](CCCN=C(N)N)NC(=O)CN)C(=O)N[C@@H](CCCCN)C(=O)O (H-GRPAK-OH) | 9.31 mg | Activity (Rattus norvegicus [12]): 16.81 mg; Activity (Rattus norvegicus [13]): 13.17 mg |
| – | – | – | – | 95% | 72% | 92% | 78% | 20% | 45% | C[C@H](NC(=O)[C@@H]1CCCN1C(=O)[C@H](CCCN=C(N)N)NC(=O)[C@@H](N)CCC(N)=O)C(=O)N[C@@H](CCCCN)C(=O)O (H-QRPAK-OH) | 7.02 mg | – |
| – | – | – | – | 99% | 95% | 98% | 50% | 79% | 10% | C[C@H](N)C(=O)N[C@@H](CCCN=C(N)N)C(=O)N1CCC[C@H]1C(=O)N[C@@H](C)C(=O)N[C@@H](CCCCN)C(=O)O (H-ARPAK-OH) | 6.07 mg | – |
